Results pooled from the literature.
Each line is one published result; the experiments were not run side by side.
Target: Tyrosine-protein kinase Blk (BLK, Homo sapiens, UniProt P51451)

SMILES	effect on	action	technique	tested at	quantity	result
C[C@H]1CC[C@H](n2c3cnccc3c3cnc(Nc4ccc5c(n4)CCN(C(=O)CO)C5)nc32)CC1	cell-free assay		competition with immobilised ligand	1 µM	remaining binding	53%
CCCCC(=O)Nc1ccc(-c2ccc3ncn(CCC)c(=O)c3c2)cn1	binding		competition with immobilised ligand	0.5 µM	remaining binding	83%
Cc1ccc(NC(=O)c2ccnc(C(F)(F)F)c2)cc1-c1cc(OCCO)nc(N2CCOCC2)c1	binding		competition with immobilised ligand	1 µM	remaining binding	100%
CC(C)S(=O)(=O)c1ccc2nccc(Nc3ccc4sc(C5CCCC5)nc4c3)c2c1	enzyme activity	inhibitor		1 µM	activity vs control	80%
CO[C@@H]1[C@H](N(C)C(=O)c2ccccc2)C[C@H]2O[C@]1(C)n1c3ccccc3c3c4c(c5c6ccccc6n2c5c31)C(=O)NC4	enzyme activity	inhibitor		1 µM	inhibition	79%
C1=C/COCc2cc(ccc2OCCN2CCCC2)Nc2nccc(n2)-c2cccc(c2)COC/1	binding			0.1 µM	remaining binding	97%
COc1ccc2oc(-c3ccc4nc(N)oc4c3)c/c(=N\c3ccccc3NC(=O)CCN)c2c1	binding			1 µM	remaining binding	92%
CC#CC(=O)N1CCC[C@H]1c1nc(-c2ccc(C(=O)Nc3ccccn3)cc2)c2c(N)nccn12	enzyme activity	inhibitor		1 µM	inhibition	47%
